Assay results pooled from the literature.
Compare with care: the assays were run in different laboratories. In brackets after ≈: the same amount, converted by molar mass.

Compound	organism	test	test system	conditions	measurement	value
C[C@@H](c1ncncc1F)[C@](O)(Cn1cncn1)c1ccc(F)cc1F	Acanthamoeba castellanii	parasite growth, resazurin	–	7 days	IC50	21.6 µM
N#Cc1cc(-c2nc3ccccc3s2)c(=O)n(NS(=O)(=O)c2ccccc2)c1N	Human mastadenovirus B	plaque formation	HEp-2	–	IC50	110 mg/L
O=c1[nH]c(NCc2ccc(Cl)c(Cl)c2)nc2ncn(CCCCCN3CCOCC3)c12	Lacticaseibacillus casei	microbial growth, agar dilution	–	48 h	MIC	16 mg/L (≈ 34.4 µM)
COc1cc2[nH]c3cc(Oc4ccc(OC(F)(F)F)cc4)ccc3c(=O)c2cc1F	Toxoplasma gondii	parasite growth	–	72 h, intracellular	EC50	0.00063 µM
CCc1cc(Nc2cc(=O)n(CCCCO)c(=O)[nH]2)ccc1C	Lacticaseibacillus casei	microbial growth, agar dilution	–	48 h	MIC	32 mg/L (≈ 101 µM)
CC(C)(C)C1=CC(=NNC(=O)C2CCCCC2)C=C(C(C)(C)C)C1=O	Toxoplasma gondii	parasite growth, fluorescence	–	5 days, intracellular	IC50	> 100 µM
O=C1C(O)=C([C@H]2CC[C@H](c3ccc(Cl)cc3)CC2)C(=O)c2ccccc21	Toxoplasma gondii	parasite growth	–	72 h, intracellular	EC50	0.0106 µM
Cc1ccc(C(=O)ON=C2C=C(C(C)(C)C)C(=O)C(C(C)(C)C)=C2)cc1	Toxoplasma gondii	parasite growth, fluorescence	–	5 days, intracellular	IC50	13 µM
OC[C@H]1O[C@@H](n2ccc3c(O)ncnc32)[C@H](O)[C@@H]1O	Toxoplasma gondii	parasite growth	human Fibroblast	intracellular	IC50	36.1 µM
N=C(NCCCCCCNC(=N)NC(=N)Nc1ccc(Cl)cc1)NC(=N)Nc1ccc(Cl)cc1	Acanthamoeba castellanii	parasite growth, resazurin	–	96 h	IC50	5.97 µM
CCc1nc(N)nc(N)c1-c1ccc(Cl)cc1	Toxoplasma gondii	parasite growth	human Fibroblast	intracellular	IC50	16.1 µM
Cc1nc2sccn2c1C(=O)N1CCN(CCn2cc(-c3ccc(C(C)(C)C)cc3)nn2)CC1	Mycolicibacterium smegmatis	microbial growth	–	72 h	IC50	> 128 µM
